Test results as given in ChEMBL document CHEMBL1139095, “Butyl 2-(4-[1.1'-biphenyl]-4-yl-1H-imidazol-2-yl)ethylcarbamate, a potent sodium channel blocker for the treatment of neuropathic pain” (Bioorg Med Chem Lett, 2007).
Activity calls are given as the source filed them.

Experiments:
[1] = Displacement of [3H]BTX from sodium channel in rat cerebral cortex synaptosomal membrane; format: tissue-based
SH-SY5Y = assay: Cytoprotection against vetratridine-induced cytotoxicity in human SH-SY5Y cells; format: functional, cell-based
Method in brief: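 SH-SY5Y neuroblastoma cells were seeded 24 h ahead and pre-incubated 20 min with compound. They were then exposed 3 h to veratridine plus 1 mM ouabain, and the medium was swapped for 10% alamar blue for 18–24 h. Absorbance was read at 570/620. Percent cell injury was calculated from blank-corrected OD. IC50 (concentration halving injury) was extrapolated from dose–response graphs; triplicate means, two experiments.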

Rattus norvegicus [2] = assay: Antihyperalgesic effect in carrageenan-induced rat hyperalgesia model at 30 mg/kg, ip; format: functional, organism-based; design: dose 30 mg/kg
Method in brief: (§1)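 Compound or vehicle was given ip 30 min before paw withdrawal threshold was measured to mechanical stimulus (Randall–Selitto). Carrageenan model: inflamed versus contralateral paw. CCI model: injured versus non-injured paw. Groups of n = 4–6 were compared with vehicle by two-sided Student/Dunnett test; mean ± SEM.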

Rattus norvegicus [3] = assay: Protective activity against chronic constriction injury-induced rat neuropathic pain model at 30 mg/kg, ip; format: functional, organism-based; design: dose 30 mg/kg; method in brief: as §1
Rattus norvegicus [4] = assay: Antihyperalgesic effect in carrageenan-induced rat hyperalgesia model at 10 mg/kg, ip; format: functional, organism-based; design: dose 10 mg/kg; method in brief: as §1

Row | Structure (SMILES) | IC50 [1] | IC50 (SH-SY5Y) | other results
1 | O=C(NCCc1nc(-c2ccc(-c3ccccc3)cc2)c[nH]1)OC1CCCCC1 | 26 nM | 650 nM | 
2 | CCCCOC(=O)NCCc1nc(-c2ccc(Br)cc2)c[nH]1 | 210 nM | 900 nM | 
3 | CCOC(=O)NCCc1nc(-c2ccc(-c3ccccc3)cc2)c[nH]1 | 71 nM |  | 
4 | CCCCOC(=O)NCCc1nc(-c2ccc(C3CCCCC3)cc2)c[nH]1 | 7 nM |  | 
5 | CC(C)(C)OC(=O)NCc1nc(-c2ccc(-c3ccccc3)cc2)c[nH]1 | 144 nM |  | 
6 | CCCCOC(=O)NCCc1nc(-c2ccc(CC)cc2)c[nH]1 | 96 nM | 3220 nM | 
7 | O=C(NCCc1nc(-c2ccc(-c3ccccc3)cc2)c[nH]1)OCC1CCCCC1 | 21 nM | 700 nM | 
8 | CCCCCCOC(=O)NCCc1nc(-c2ccc(-c3ccccc3)cc2)c[nH]1 | 15 nM | 670 nM | 
9 | CCCCOC(=O)NCCc1nc(-c2ccc(CC(C)C)cc2)c[nH]1 | 41 nM | 750 nM | 
10 | O=C(NCCc1nc(-c2ccc(-c3ccccc3)cc2)c[nH]1)OC1CCCC1 | 52 nM | 870 nM | 
11 | CC(C)(C)OC(=O)NCCc1nc(-c2ccc(-c3ccccc3)cc2)c[nH]1 | 64 nM |  | 
12 | CCCOC(=O)NCCc1nc(-c2ccc(-c3ccccc3)cc2)c[nH]1 | 86 nM |  | 
13 | CCCCOC(=O)NCCc1nc(-c2ccc(N3CCCC3)cc2)c[nH]1 | 14 nM | 1120 nM | 
14 | COC(=O)NCCc1nc(-c2ccc(-c3ccccc3)cc2)c[nH]1 | 282 nM |  | 
15 | CCCCOC(=O)NCCc1nc(-c2ccc(F)cc2)c[nH]1 | 1000 nM |  | 
16 | CCCCOC(=O)NCCc1nc(-c2ccc(C(F)(F)F)cc2)c[nH]1 | 453 nM |  | 
17 | CCCCOC(=O)NCCc1nc(-c2ccc(CCC)cc2)c[nH]1 | 62 nM | 3990 nM | 
18 | CC(C)(C)OC(=O)NCCCc1nc(-c2ccc(-c3ccccc3)cc2)c[nH]1 | 184 nM |  | 
19 | CC(C)(C)COC(=O)NCCc1nc(-c2ccc(-c3ccccc3)cc2)c[nH]1 | 372 nM |  | 
20 | CCCCOC(=O)NCCc1nc(-c2ccc(-c3ccccc3)cc2)c[nH]1 | 32 nM | 230 nM | Activity (Rattus norvegicus [2]): Active; Activity (Rattus norvegicus [3]): Active; Activity (Rattus norvegicus [4]): Active
21 | CC(C)COC(=O)NCCc1nc(-c2ccc(-c3ccccc3)cc2)c[nH]1 | 26 nM | 610 nM | 
